Hits are enriched below; roughly 1.4% of the tested compounds scored in any of these assays.
ATG4B inhibitor – inhibitors of human ATG4B cysteine protease; Q9Y4P1; ATG4B cleavage of LC3-PLA2, NBD-HPC fluorescence, 1 h; inhibition, % at 8.33 µM; 0.51% of 340,000 active; AID 504462; in the data active = inhibition above about 40%
Rin1 Abl inh – human Rin1-Abl interaction inhibition | inhibition, % at 7.35 µM | TR-FRET Rin1/Abl binding, biochemical | 0.4% of 360,000 active; in the data active = inhibition above about 5%, passing the limit was not always enough
TbMetRS inhib – blocks T. brucei methionyl-tRNA synthetase activity. 0.4% of 360,000 active. purified T. brucei MetRS, ATP depletion, Kinase-Glo luminescence. inhibition, % at 11.9 µM;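 active = inhibition above a per-plate cutoff of the control wells' mean inhibition plus 3 SD, cut at about 5.5% in these data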;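 note: 0% = DMSO wells median and 100% = median of wells with control inhibitor compound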
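Material: T. brucei methionyl-tRNA synthetase, purified; reagent: substrates ATP, L-methionine and bulk Escherichia coli tRNA; dosing: 11.9 µM single point; timing: 15 min plus 2 h at 25 °C; detection: luminescence of leftover ATP; evaluation: % inhibition; control set: DMSO-only wells as low control; replicates: singlicate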
UCH37 inh – inhibitors of human deubiquitinating enzyme UCH37; Q9Y5K5; purified proteasome/UCH37, Ub-AMC cleavage fluorescence; inhibition, % (no concentration beside the values); 0.33% of 330,000 active;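 active = mean inhibition over replicate wells above about 20%, limit read from the data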;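 note: 0% = compound-free wells with enzyme and 100% = wells lacking proteasome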
Target sequence (Q9Y5K5 whole entry, looked up): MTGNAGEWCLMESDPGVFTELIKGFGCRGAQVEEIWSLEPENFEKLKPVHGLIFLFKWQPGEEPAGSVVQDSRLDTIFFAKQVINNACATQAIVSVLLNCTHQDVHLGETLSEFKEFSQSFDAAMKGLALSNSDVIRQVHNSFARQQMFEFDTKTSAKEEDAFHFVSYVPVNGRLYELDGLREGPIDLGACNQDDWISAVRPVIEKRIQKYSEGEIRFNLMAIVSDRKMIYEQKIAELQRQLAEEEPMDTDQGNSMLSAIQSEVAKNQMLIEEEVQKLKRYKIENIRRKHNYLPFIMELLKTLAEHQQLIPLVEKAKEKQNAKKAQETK
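Material: Human UCH37 enzyme supplied as purified proteasome complex | Schedule: 30 min preincubation with enzyme, 25 min cleavage at room temperature | Detection: AMC fluorescence 355/460 nm | Measure: % inhibition of Ub-AMC cleavage fluorescence | Controls: Wells without proteasome as full block, compound-free enzyme plus substrate as uninhibited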
ATG4B confirm – confirmation of human ATG4B inhibitors | shares compounds with ATG4B inhibitor | ATG4B protease fluorescent substrate cleavage assay | inhibition, % at 8.33 µM | 92% of 320 active | AID 504757; in the data active = inhibition above about 39%
PLA2 counter – inhibits human PLA2, flagging false ATG4B inhibitors; shares compounds with ATG4B inhibitor; purified PLA2, NBD-C6-HPC fluorescence, 45 min; inhibition, % at 8.33 µM; 66% of 1,600 active; AID 588402; in the data active = inhibition above about 50%
Target sequence (P04054 whole entry, looked up): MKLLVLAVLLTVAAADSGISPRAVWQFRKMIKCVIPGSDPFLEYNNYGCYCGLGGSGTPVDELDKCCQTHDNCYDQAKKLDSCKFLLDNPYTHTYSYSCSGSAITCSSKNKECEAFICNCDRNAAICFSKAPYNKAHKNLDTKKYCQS
* marks the source's active call; other numbers are inactive results; . = no result shown.

SMILES	ATG4B inhibitor	Rin1 Abl inh	TbMetRS inhib	UCH37 inh	PLA2 counter	others
CCc1ccc(-n2cccc2/C=C2/C(=N)N3C(=NC2=O)SN=C3S(C)(=O)=O)cc1	45.2*	-2.4	0.2	9.1	32.7	ATG4B confirm=67.7*
COCc1ccc(CN2CCC(n3nccc3NC(=O)c3ccc4c(c3)OCO4)CC2)o1	.	2.9	-0.3	.	.
S=C(NCc1ccccc1)NCc1cccc(Cl)c1	63.9*	1.8	1.5	2.7	77.6*
CCOc1ccc(N=Nc2ccc(O)c3ncccc23)cc1	5.8	1.7	-1.0	0.8	.
CCOc1ccccc1N1CCN(C2=C(NS(=O)(=O)c3cccs3)C(=O)c3ccccc3C2=O)CC1	57.4*	-1.6	-0.5	1.7	65.3*
Cc1ccc(NC(=O)CCNS(=O)(=O)c2cccc3nonc23)cc1Cl	-6.6	4.2	0.0	2.6	.
Cc1ccc2cc3cc(C(=O)N4CC(C)CC(C)C4)oc3nc2c1 (stereo not given)	44.9*	-3.0	0.4	3.8	56.9*
Cc1ccc(C)c(Oc2cc(NC(=O)CCCn3nc(C)c([N+](=O)[O-])c3C)cc([N+](=O)[O-])c2)c1	64.8*	1.2	-0.6	1.8	63.9*
O=C(O)c1[nH]c2ccccc2c1C(c1cc(Cl)cc([N+](=O)[O-])c1O)c1c(C(=O)O)[nH]c2ccccc12	58.3*	-1.6	-0.4	12.9	39.8	ATG4B confirm=29.6
Cc1ccc(S(=O)(=O)N2[C@@H](c3ccc(C(C)(C)C)cc3)C(C(=O)O)=CC[C@H]2c2ccc(Cl)cc2)cc1	45.7*	-0.9	-0.2	15.2	54.5*
COC(=O)Cn1c(=O)c2c(n(Cc3ccccc3)c1=O)N/C(=C/c1ccc(Br)cc1)C2=O	53.5*	0.6	-1.1	.	61.1*
COc1ccc(CN2C(=O)c3ccccc3C(/C=N\OCc3ccc(F)cc3)C2=O)cc1 (stereo not given)	60.2*	-3.4	-0.9	.	75.0*
Cc1ccc(-n2nnnc2SCC(=O)Nc2ccccc2-c2ccccc2)cc1C	52.4*	4.6	-0.3	1.2	47.6
COc1ccc(CC(=O)NNc2ncnc3c2cnn3-c2ccc(C)cc2)cc1	-8.0	0.5	-0.9	2.2	.
O=C(NC1CC1)C1=C[C@H](c2csc3ccccc23)C[C@H](OCc2ccc(CO)cc2)O1	-15.5	-0.5	0.4	4.7	.
CCOc1cc(/C=C2\SC(=O)N(CC(=O)Nc3ccccc3F)C2=O)cc([N+](=O)[O-])c1O	42.5*	3.4	-1.1	22.9*	2.6	ATG4B confirm=58.8*
CSc1nc(-c2cccs2)c(C#N)c(=O)[nH]1	-12.4	-44.8	2.1	.	.
Cc1nnc(N2CCC(C(=O)N3CCCCCC3)CC2)c2nn(-c3ccc(Cl)cc3)c(C)c12	75.6*	6.1	0.9	-20.0	85.5*
Fc1cccc(Cl)c1CNc1ccc(N2CCCC2)cc1	58.8*	0.7	0.4	0.2	58.0*
CC(C)(C)c1ccc(OCc2ccc(C(=O)N/N=C3\CC4CC=CC34)cc2)cc1 (stereo not given)	48.8*	1.9	-0.4	.	55.6*
Cc1ccc(NC(=O)CCC(=O)n2nc(C)cc2C)c(C)c1	-4.1	0.4	-1.0	3.1	.
COCc1cc(C)nc(OCC(=O)NN=Cc2cc(C)n(-c3c(C)cccc3C)c2C)c1C#N	.	.	.	1.2	.
N#Cc1ccccc1OCc1cn(CC(=O)c2ccc(O)cc2)nn1	.	0.1	-0.4	.	.
Cc1ccc(S(=O)(=O)Oc2ccc(/C=C3\C(=N)N4N=C(S(C)(=O)=O)SC4=NC3=O)cc2)cc1	66.3*	2.5	0.1	4.3	76.9*
NC(=O)CN1C(=O)C2CCCCN2C(=O)c2ccccc21 (stereo not given)	-4.5	5.7	-0.7	3.7	.
SMILES	ATG4B inhibitor	Rin1 Abl inh	TbMetRS inhib	UCH37 inh	PLA2 counter	others
Cc1sc2nc(C3CC3)nc(SCC(=O)N3CC(=O)Nc4ccccc43)c2c1C	68.8*	2.5	-0.5	2.3	76.6*
Cc1nn(-c2ccccc2)c(N)c1N=Nc1ccc2ccccc2c1	78.2*	1.8	-0.3	8.5	91.5*
Cc1cc(NS(=O)(=O)c2ccc(NC(=O)C3CCCCC3)cc2)no1	-6.5	1.7	-0.5	-0.4	.
Cc1[nH]nc(SCC(=O)N2CCCCC2)c1[N+](=O)[O-]	-14.0	-4.0	-0.2	3.9	.
CC1(c2nnc(-c3ccc(F)cc3)o2)CC(c2cccnc2)=NO1 (stereo not given)	-7.6	0.8	-0.2	1.5	.
Cc1ccc(NC(=O)c2nc[nH]c2C(=O)NCC(=O)OC(C)(C)C)cc1	-0.9	1.5	-0.3	-1.3	.

Compound activity (PubChem)
